Test results reported in ChEMBL document CHEMBL1250461, “Synthesis, binding and bioactivity of gamma-methylene gamma-lactam ecdysone receptor ligands: advantages of QSAR models for flexible receptors” (Bioorg Med Chem, 2010).

Key:
[1] = Binding affinity to Bovicola ovis recombinant ecdysone receptor ligand binding domain after 3 hrs by fluorescence polarization assay
How it was run: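 B. ovis EcR_DEF/USP_DEF LBD heterodimer, co-expressed from baculovirus and purified by IMAC (2.51 mg/mL final). Competes with 36 nM fluorescein–inokosterone A conjugate in 50 mM sodium phosphate, 100 mM NaCl, pH 7.4 with 0.5 mg/mL BSA and 3% v/v DMSO. Compound range 3 nM–3 mM final. Incubated overnight at 4 °C, then 3 h at room temperature before polarisation (mP) read. Triplicate; IC50 from mean.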

Ecdysone receptor = molecular target: T1, Ecdysone receptor (Lucilia cuprina, UniProt O18531); experiment: Binding affinity to Lucilia cuprina recombinant ecdysone receptor ligand binding domain after 3 hrs by fluorescence polarization assay
T1 sequence (O18531 whole entry): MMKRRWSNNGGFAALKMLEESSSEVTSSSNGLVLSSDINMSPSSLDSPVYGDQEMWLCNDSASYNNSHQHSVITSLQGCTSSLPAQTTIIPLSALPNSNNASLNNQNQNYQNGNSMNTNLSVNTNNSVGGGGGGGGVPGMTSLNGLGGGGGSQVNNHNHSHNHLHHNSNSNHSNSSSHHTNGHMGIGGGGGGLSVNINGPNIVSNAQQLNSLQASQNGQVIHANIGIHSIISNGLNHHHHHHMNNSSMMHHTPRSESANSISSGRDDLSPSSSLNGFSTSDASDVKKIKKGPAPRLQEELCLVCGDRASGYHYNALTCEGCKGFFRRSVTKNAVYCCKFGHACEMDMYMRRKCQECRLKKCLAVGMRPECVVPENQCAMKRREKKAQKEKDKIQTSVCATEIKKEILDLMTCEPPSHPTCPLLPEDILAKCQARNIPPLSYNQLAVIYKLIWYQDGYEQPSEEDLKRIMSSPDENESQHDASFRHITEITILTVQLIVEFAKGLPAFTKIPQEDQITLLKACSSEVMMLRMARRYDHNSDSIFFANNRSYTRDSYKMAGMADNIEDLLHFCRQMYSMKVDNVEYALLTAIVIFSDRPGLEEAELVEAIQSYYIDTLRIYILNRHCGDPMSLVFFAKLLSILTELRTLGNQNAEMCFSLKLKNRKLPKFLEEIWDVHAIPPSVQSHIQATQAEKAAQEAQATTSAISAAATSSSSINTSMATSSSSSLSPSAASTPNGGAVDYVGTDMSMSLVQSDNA
How it was run: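 L. cuprina EcR_DEF/USP_DEF LBD heterodimer, baculovirus co-expressed and IMAC-purified, used at 1.14 mg/mL. Fluorescence polarisation competition against 36 nM fluorescein–inokosterone A conjugate, with 0.5 mg/mL BSA and 3% v/v DMSO in 50 mM sodium phosphate/100 mM NaCl, pH 7.4. Test range 3 nM–3 mM final. Overnight at 4 °C, then 3 h re-equilibration at room temperature, mP read. Triplicate on one plate; IC50 from mean.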

SMILES | IC50 [1] [µM] | IC50 (Ecdysone receptor) [µM]
C=C1C(C)=C(C#N)C(=O)N1c1ccc(Cl)c(Cl)c1Cl | 15 | –
C=C1C(C)=C(C#N)C(=O)N1c1ccc(Cl)cn1 | 95 | –
C=C1C(C)=C(C#N)C(=O)N1c1ccc(Cl)c2ccccc12 | 15 | –
C=C1C(C)=C(C#N)C(=O)N1c1ccccc1OCC | 350 | –
C=C1C(C)=C(C#N)C(=O)N1Cc1ccccc1Cl | 37.5 | –
C=C1C(C)=C(C#N)C(=O)N1c1c(C)cc(C)cc1C | 68 | –
C=C1C(C)=C(C#N)C(=O)N1c1cc([N+](=O)[O-])ccc1OC | 55 | –
C=C1C(C)=C(C(=O)c2ccccc2)C(=O)N1c1cc(Cl)c(Cl)cc1Cl | 9 | –
C=C1C(C)=C(C#N)C(=O)N1c1c(C)cccc1C(C)(C)C | 160 | –
C=C1C(C)=C(C#N)C(=O)N1c1cccc(C(F)(F)F)c1 | 22 | –
C=C1C(c2ccccc2)=C(C#N)C(=O)N1c1c(C)cccc1C(C)C | 43 | 55
C=C1C(C)=C(C#N)C(=O)N1c1cc(C(F)(F)F)ccc1C(F)(F)F | 4.5 | –
C=C1C(CCCC)=C(C#N)C(=O)N1c1c(C)cccc1[N+](=O)[O-] | 71 | –
C=C1C(C)=C(C#N)C(=O)N1c1c(C)cc(Cl)cc1C(C)C | 20 | –
C=C1C(C)=C(C#N)C(=O)N1C1CC2CCC1C2 (stereo not drawn) | 48 | –
C=C1C(C)=C(C#N)C(=O)N1c1ccccc1OC(F)(F)F | 45 | –
C=C1C(C)=C(C#N)C(=O)N1c1ccccc1Cc1ccccc1 | 22.5 | –
C=C1C(C)=C(C#N)C(=O)N1c1ccc(F)cc1F | 90 | –
C=C1C(C)=C(C#N)C(=O)N1c1ncc(Cl)cc1Cl | 45 | –
C=C1C(CC)=C(C#N)C(=O)N1NC(=O)c1ccc(Cl)cc1 | 72.5 | –
C=C1C(C(C)C)=C(C#N)C(=O)N1c1ccc(Cl)cc1C(C)(C)C | 6.5 | 42
C=C1C(CCCC)=C(C#N)C(=O)N1c1ccccc1OC(F)(F)F | 15 | –
C=C1C(C)=C(C#N)C(=O)N1c1cc(Cl)cc(Cl)c1 | 9.8 | 27.5
CCC/C=C1\C(C)=C(C#N)C(=O)N1c1c(C(C)(C)C)ccc(Cl)c1C | 2300 | –

SMILES | IC50 [1] [µM] | IC50 (Ecdysone receptor) [µM]
C=C1C(C)=C(C(C)=O)C(=O)N1c1cc(Cl)c(Cl)cc1Cl | 45 | –
C=C1C(C(C)C)=C(C#N)C(=O)N1c1ccccc1C(C)(C)C | 9.5 | 15
C=C1C(CC(C)C)=C(C#N)C(=O)N1c1ccccc1C | 11 | –
C=C1C(C)=C(C#N)C(=O)N1C1CCCC1 | 85 | –
C=C1C(C)=C(C#N)C(=O)N1c1ccccc1Cl | 55 | –
C=C1C(C)=C(C#N)C(=O)N1c1ccc(-c2ccccc2)cc1 | 35 | –
C=C1C(C(C)C)=C(C#N)C(=O)N1c1c(C)cc(Cl)cc1Cl | 62.5 | 480
C=C1C(C(C)C)=C(C#N)C(=O)N1c1c(C)cc(C)cc1C | 55 | –
C=C1C(C)=C(C#N)C(=O)N1c1ccc(OC)cc1OC | 150 | –
C=C1C(C)=C(C#N)C(=O)N1c1cccc(SC)c1 | 25 | –
C=C1C(C)=C(C(=O)OCC)C(=O)N1c1cc(Cl)c(Cl)cc1Cl | 11 | –
C=C1C(C)=C(C#N)C(=O)N1c1ccccc1C | 80 | –
C=C1C(C)=C(C(=O)c2ccccc2)C(=O)N1c1c(C(C)C)cccc1C(C)C | 2250 | –
C=C1C(C)=C(C#N)C(=O)N1c1ccccc1OC | 11 | –
C=C1C(CCCC)=C(C#N)C(=O)N1c1c(C)cccc1Cl | 6 | 56
C=C1C(C)=C(C#N)C(=O)N1c1c(C)cc(Cl)cc1C | 48 | –
C=C1C(CC)=C(C#N)C(=O)N1c1cc(Cl)c(Cl)cc1Cl | 5.5 | 7.25
C=C1C(C)=C(C#N)C(=O)N1c1cc(Cl)c(Cl)cc1Cl | 7 | –
C=C1C(C)=C(C(=O)c2ccccc2)C(=O)N1c1c(C)cc(C)cc1C | 44 | –
C=C1C(C(C)C)=C(C#N)C(=O)N1c1c(C)cc(Cl)cc1C | 11 | –
C=C1C(C)=C(C#N)C(=O)N1c1ccccc1Br | 37.5 | –
C=C1C(CC(C)C)=C(C#N)C(=O)N1c1cc(Cl)ccc1Cl | 6.8 | –
C=C1C(C)=C(C(=O)c2ccccc2)C(=O)N1c1c(C)cccc1C(C)C | 58 | –
C=C1C(CC)=C(C#N)C(=O)N1c1ccccc1OC(F)(F)F | 26 | –

SMILES | IC50 [1] [µM] | IC50 (Ecdysone receptor) [µM]
C=C1C(C)=C(C#N)C(=O)N1C1CCCCC1 | 50 | –
C=C1C(C)=C(C#N)C(=O)N1c1nccs1 | 90 | –
C=C1C(C)=C(C#N)C(=O)N1c1cc(Cl)ccc1OC(=O)CC | 55 | –
C=C1C(CC)=C(C#N)C(=O)N1c1ccccc1C(C)(C)C | 40 | –
C=C1C(CC)=C(C#N)C(=O)N1c1cccc(Cl)c1Cl | 17.5 | –
C=C1C(CCCC)=C(C#N)C(=O)N1c1c(C)cc(C)cc1C | 11 | –
C=C1C(CCCC)=C(C#N)C(=O)N1c1c(C)cccc1C(C)C | 20.3 | –
C=C1C(CC(C)C)=C(C#N)C(=O)N1c1c(Cl)c(Cl)cc(Cl)c1Cl | 45 | –
C=C1C(C)=C(C#N)C(=O)N1c1ccc(F)c([N+](=O)[O-])c1 | 20 | –
C=C1C(CCC)=C(C#N)C(=O)N1c1c(C)cccc1C(C)C | 10.5 | –
C=C1C(CC)=C(C#N)C(=O)N1c1c(C)cccc1C(C)C | 45 | –
C=C1C(CCC)=C(C#N)C(=O)N1c1c(C)cccc1CC | 48 | –
C=C1C(C)=C(C#N)C(=O)N1c1ccccc1-c1ccccc1 | 25 | –
C=C1C(CC)=C(C#N)C(=O)N1c1c(C)cccc1CC | 80 | –
C=C1C(C)=C(C#N)C(=O)N1c1cc(Cl)ccc1Cl | 12.5 | –
C=C1C(C)=C(C#N)C(=O)N1c1ccc(NC(C)=O)cc1 | 575 | –
C/C=C1\C(C)=C(C#N)C(=O)N1c1c(Cl)cc(Cl)cc1Cl (mixture of isomers) | 85 | –
C=C1C(c2ccccc2)=C(C#N)C(=O)N1c1cc(Cl)ccc1Cl | 8.5 | –
C=C1C(CCCC)=C(C#N)C(=O)N1c1c(C)cccc1C | 35 | –
CN(C(=O)C1CCCCC1)N1C(=O)C(C#N)=C2CCCC=C21 | 88 | –
C=C1C(CC)=C(C#N)C(=O)N1c1c(Cl)cc(Cl)cc1Cl | 160 | –
C=C1C(C)=C(C#N)C(=O)N1c1cc(Cl)ccc1OC | 650 | –
C=C1C(C)=C(C#N)C(=O)N1c1ccccc1C(C)(C)C | 17.5 | –
C=C1C(C)=C(C(=O)C(C)C)C(=O)N1c1cc(Cl)c(Cl)cc1Cl | 16 | –

SMILES | IC50 [1] [µM] | IC50 (Ecdysone receptor) [µM]
C=C1C(C)=C(C#N)C(=O)N1c1c(C)cc(C)cc1C(F)(C(F)(F)F)C(F)(F)F | 160 | –
C=C1C(CCCCCCCC)=C(C#N)C(=O)N1c1c(C)cc(C)cc1C | 22 | –
C=C1C(c2ccccc2)=C(C#N)C(=O)N1c1cc(C)ccc1F | 12.5 | –
C=C1C(C)=C(C#N)C(=O)N1c1cccc(Oc2ccccc2)c1 | 18 | –
C=C1C(C)=C(C(=O)c2ccccc2)C(=O)N1c1cc(C(F)(F)F)ccc1Cl | 18 | –
C=C1C(C)=C(C#N)C(=O)N1C1CCCC(C)C1C (stereo not drawn) | 250 | –
C=C1C(C)=C(C#N)C(=O)N1c1cccc(Cl)c1Cl | 22.5 | –
C=C1C(C)=C(C#N)C(=O)N1c1ccccc1C(C)C | 22.5 | –
C=C1C(CCCC)=C(C#N)C(=O)N1c1c(C)cc(Cl)cc1C(C)C | 17.5 | –
C=C1C(C)=C(C#N)C(=O)N1c1cc(Cl)ccc1O | 92.5 | –
C=C1C(C)=C(C#N)C(=O)N1c1c(CC)cccc1C(C)(C)C | 150 | –
C=C1C(CCC)=C(C#N)C(=O)N1C1CCCCC1 | 27.5 | –
C=C1C(C)=C(C#N)C(=O)N1c1ccc2c(c1)OCO2 | 67.5 | –
C=C1C(C)=C(C#N)C(=O)N1c1ccc(N(C)C(C)=O)cc1 | 400 | –
C=C1C(C)=C(C#N)C(=O)N1c1cnc2ccccc2c1 | 26 | –
C=C1C(C)=C(C#N)C(=O)N1c1cccc(Cl)c1 | 19 | –
C=C1C(C)=C(C#N)C(=O)N1c1c(C)cc(Cl)cc1Cl | 55 | –
C=C1C(CC)=C(C#N)C(=O)N1c1cccc(Cl)c1C | 15 | –
C=C1C(C)=C(C#N)C(=O)N1c1c(C)cccc1[N+](=O)[O-] | 160 | –
C=C1C(CCCC)=C(C#N)C(=O)N1c1cc(OC)c(OC)c(OC)c1 | 21 | –
C=C1C(C)=C(C#N)C(=O)N1C1CCCc2ccccc21 (stereo not drawn) | 26 | –
C=C1C(C)=C(C#N)C(=O)N1c1ccccc1Oc1ccccc1 | 25 | –
C=C1C(C)=C(C#N)C(=O)N1c1ccc(N(C)C)cc1 | 150 | –
COc1cc(OC)cc(N2C(=O)C(C#N)=C(C)/C2=C/C(C)C)c1 | 65 | –
